How the values were obtained:
Cell line [1] = test: Effective concentration for transcriptional activation of aromatase in Human cell native protein assay; type: functional, cell-based
Glucocorticoid receptor [2] = biological target: T1, Glucocorticoid receptor (Homo sapiens, UniProt P04150); test: Inhibition of transcriptional repression in CV-1 cells expressing glucocorticoid receptor; type: functional, cell-based
T1 sequence (P04150 whole entry): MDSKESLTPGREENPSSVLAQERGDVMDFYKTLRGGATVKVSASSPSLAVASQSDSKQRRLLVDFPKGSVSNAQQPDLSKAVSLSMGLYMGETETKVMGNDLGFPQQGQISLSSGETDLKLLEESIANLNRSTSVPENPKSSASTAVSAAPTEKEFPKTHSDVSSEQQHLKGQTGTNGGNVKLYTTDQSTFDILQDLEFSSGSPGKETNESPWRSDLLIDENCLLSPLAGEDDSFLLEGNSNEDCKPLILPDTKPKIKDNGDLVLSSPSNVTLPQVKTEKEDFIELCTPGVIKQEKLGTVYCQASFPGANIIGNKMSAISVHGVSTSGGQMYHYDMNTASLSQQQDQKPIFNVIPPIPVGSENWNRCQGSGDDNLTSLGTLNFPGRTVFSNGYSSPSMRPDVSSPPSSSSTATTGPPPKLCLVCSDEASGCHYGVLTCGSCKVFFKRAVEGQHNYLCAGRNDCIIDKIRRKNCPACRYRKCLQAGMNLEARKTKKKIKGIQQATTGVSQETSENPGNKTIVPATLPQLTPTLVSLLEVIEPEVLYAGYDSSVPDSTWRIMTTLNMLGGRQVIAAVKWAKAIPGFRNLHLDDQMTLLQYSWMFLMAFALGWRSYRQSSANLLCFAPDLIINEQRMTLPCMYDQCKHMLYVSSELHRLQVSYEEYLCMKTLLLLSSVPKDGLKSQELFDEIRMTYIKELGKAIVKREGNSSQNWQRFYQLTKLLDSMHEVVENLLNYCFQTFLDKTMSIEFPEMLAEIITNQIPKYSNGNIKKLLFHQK

Cell line [3] = test: Efficacy for transcriptional activation of TAT in Human cell native protein assay expressed as percentage of the maximal response of Dexamethasone; type: functional
Cell line [4] = test: Effective concentration of compound for transcriptional repression of collagenase in Human cell native protein assay
Cell line [5] = test: Efficacy for transcriptional […] of PGE-2 in Human cell native protein assay expressed as percentage of the maximal response of Dexamethasone; type: functional
Cell line [6] = test: Efficacy for transcriptional repression of IL-6 in Human cell native protein assay expressed as percentage of the maximal response of Dexamethasone; type: functional
Cell line [7] = test: Effective concentration of compound for transcriptional repression of PGE-2 in Human cell native protein assay
Cell line [8] = test: Effective concentration of compound for transcriptional activation of TAT in Human cell native protein assay; type: functional, cell-based
Cell line [9] = test: Efficacy for transcriptional activation of collagenase in Human cell native protein assay expressed as percentage of the maximal response of Dexamethasone; type: functional
Cell line [10] = test: Efficacy for transcriptional repression of osteocalcin in Human cell native protein assay expressed as percentage of the maximal response of Dexamethasone
[11] = biological target: T2, Progesterone receptor (Homo sapiens) (UniProt P06401); test: In vitro binding affinity against progesterone receptor
T2 sequence (whole entry): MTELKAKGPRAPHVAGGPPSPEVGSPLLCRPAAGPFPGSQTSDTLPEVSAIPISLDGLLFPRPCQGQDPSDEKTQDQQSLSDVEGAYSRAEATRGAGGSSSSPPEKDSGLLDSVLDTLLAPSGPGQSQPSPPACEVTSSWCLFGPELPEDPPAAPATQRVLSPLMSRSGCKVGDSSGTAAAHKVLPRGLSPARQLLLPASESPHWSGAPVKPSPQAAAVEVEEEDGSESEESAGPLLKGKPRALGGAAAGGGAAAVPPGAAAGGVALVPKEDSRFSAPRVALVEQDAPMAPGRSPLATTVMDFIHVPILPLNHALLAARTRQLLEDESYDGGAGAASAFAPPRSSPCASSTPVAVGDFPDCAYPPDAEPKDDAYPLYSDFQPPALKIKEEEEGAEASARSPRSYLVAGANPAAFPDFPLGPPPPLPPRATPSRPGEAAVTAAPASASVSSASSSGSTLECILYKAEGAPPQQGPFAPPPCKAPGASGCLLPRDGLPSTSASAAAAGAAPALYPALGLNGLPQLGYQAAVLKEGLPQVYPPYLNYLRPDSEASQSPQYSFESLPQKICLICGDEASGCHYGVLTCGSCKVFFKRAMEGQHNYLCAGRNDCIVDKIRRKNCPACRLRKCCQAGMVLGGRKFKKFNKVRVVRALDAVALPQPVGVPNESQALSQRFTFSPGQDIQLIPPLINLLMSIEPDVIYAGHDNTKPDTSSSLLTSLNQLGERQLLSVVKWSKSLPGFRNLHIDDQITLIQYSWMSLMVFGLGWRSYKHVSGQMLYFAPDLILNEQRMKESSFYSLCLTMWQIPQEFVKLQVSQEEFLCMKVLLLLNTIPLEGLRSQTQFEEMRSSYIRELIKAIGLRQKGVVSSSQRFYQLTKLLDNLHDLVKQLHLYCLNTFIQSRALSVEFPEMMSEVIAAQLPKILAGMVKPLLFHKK
Procedure, shortened: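 Competition binding assay against progesterone receptor. Replicates vary by value: single experiments in triplicate; two experiments with triplicate determinations (with standard deviation); or at least three separate experiments in triplicate (mean ± SEM).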

Cell line [12] = test: Effective concentration of compound for transcriptional repression of IL-6 in Human cell native protein assay
Cell line [13] = test: Efficacy for transcriptional activation of aromatase in Human cell native protein assay expressed as percentage of the maximal response of Dexamethasone; type: functional
[14] = biological target: T2, Progesterone receptor (Homo sapiens); test: Transcriptional activation in cells expressing progesterone receptor isoform B compared to progesterone; type: functional
Glucocorticoid receptor [15] = biological target: T1, Glucocorticoid receptor; test: Inhibition of transcriptional activation in CV-1 cells expressing glucocorticoid receptor; type: functional, cell-based
Progesterone receptor = biological target: T3, Progesterone receptor (Homo sapiens, UniProt P06401); test: Inhibition of transcriptional activation in cells expressing progesterone receptor isoform B; type: functional
T3 sequence (P06401 whole entry): T2 sequence (whole entry)

Cell line [16] = test: Effective concentration of compound for transcriptional activation of osteocalcin in Human cell native protein assay; type: functional, cell-based

Row | SMILES | IC50 (Glucocorticoid receptor [2]) [nM] | Activity [11] [nM] | IC50 (Glucocorticoid receptor [15]) [nM] | further results
1 | COc1cccc2c1-c1ccc3c(c1[C@H]([C@H]1C=C(C)CCC1)O2)C(C)=CC(C)(C)N3 | 19 | 710 | 40 | EC50 (Cell line [1]): 640 nM; Efficacy (Cell line [3]): 49%; EC50 (Cell line [4]): 32 nM; Efficacy (Cell line [5]): 95%; Efficacy (Cell line [6]): 82%; EC50 (Cell line [7]): 35 nM; EC50 (Cell line [8]): 110 nM; Efficacy (Cell line [9]): 89%; Efficacy (Cell line [10]): 38%; EC50 (Cell line [12]): 62 nM; Efficacy (Cell line [13]): 26%; Efficacy [14]: 13%
2 | COc1cccc2c1-c1ccc3c(c1C(C1C=CCCC1)O2)C(C)=CC(C)(C)N3 (centres undefined) | 21 | 2400 | 13 | –
3 | COc1cccc2c1-c1ccc3c(c1C(CC=C(F)F)O2)C(C)=CC(C)(C)N3 (centres undefined) | 20 | 2300 | 76 | –
4 | COc1cccc2c1-c1ccc3c(c1C(C1C=CCCCC1)O2)C(C)=CC(C)(C)N3 (centres undefined) | – | > 5000 | – | –
5 | C=CCC1Oc2cccc(OC)c2-c2ccc3c(c21)C(C)=CC(C)(C)N3 (stereo in doubt; (-)4a) [AL-43] | 6.9 | – | 14 | EC50 (Cell line [1]): 160 nM; Efficacy (Cell line [3]): 71%; EC50 (Cell line [4]): 37 nM; Efficacy (Cell line [6]): 83%; EC50 (Cell line [8]): 40 nM; Efficacy (Cell line [9]): 77%; EC50 (Cell line [12]): 30 nM; Efficacy (Cell line [13]): 82%
6 | C=C(COC(C)=O)CC1Oc2cccc(OC)c2-c2ccc3c(c21)C(C)=CC(C)(C)N3 (centres undefined) | 141 | > 5000 | 310 | –
7 | CC/C=C\CC1Oc2cccc(OC)c2-c2ccc3c(c21)C(C)=CC(C)(C)N3 (centres undefined) | 88 | > 5000 | 89 | –
8 | COc1cccc2c1-c1ccc3c(c1C(C1C=C(C)CCC1)O2)C(C)=CC(C)(C)N3 (centres undefined) | 7 | 980 | 15 | –
9 | COc1cccc2c1-c1ccc3c(c1C(C1/C=C\CCCCC1)O2)C(C)=CC(C)(C)N3 (centres undefined) | – | > 5000 | – | –
10 | COC(=O)/C=C/CC1Oc2cccc(OC)c2-c2ccc3c(c21)C(C)=CC(C)(C)N3 (centres undefined) | 87 | > 5000 | 220 | –
11 | C=C(C)CC1Oc2cccc(OC)c2-c2ccc3c(c21)C(C)=CC(C)(C)N3 (centres undefined) | 42 | > 5000 | 66 | –
12 | C=CCC1Oc2cccc(OC)c2-c2ccc3c(c21)C(C)=CC(C)(C)N3 (stereo in doubt; 4a) | – | 1800 | – | –
13 | COc1cccc2c1-c1ccc3c(c1[C@@H]([C@@H]1C=C(C)CCC1)O2)C(C)=CC(C)(C)N3 | > 5000 | > 5000 | > 5000 | –
14 | C=CCC1Oc2cccc(OC)c2-c2ccc3c(c21)C(C)=CC(C)(C)N3 (stereo in doubt; 4a) [AL-43] | 13 | – | 33 | –
15 | COc1cccc2c1-c1ccc3c(c1C(CC=C(C)C)O2)C(C)=CC(C)(C)N3 (centres undefined) | 23 | 1600 | > 5000 | –
16 | COc1cccc2c1-c1ccc3c(c1[C@@H]([C@H]1C=C(C)CCC1)O2)C(C)=CC(C)(C)N3 | 440 | > 5000 | > 5000 | –
17 | COc1cccc2c1-c1ccc3c(c1C(C1C=CCC1)O2)C(C)=CC(C)(C)N3 (centres undefined) | – | 2200 | – | –

Row | SMILES | IC50 (Glucocorticoid receptor [2]) [nM] | Activity [11] [nM] | IC50 (Glucocorticoid receptor [15]) [nM] | further results
18 | C=C(Br)CC1Oc2cccc(OC)c2-c2ccc3c(c21)C(C)=CC(C)(C)N3 (centres undefined) | 110 | > 5000 | 240 | –
19 | C/C=C/CC1Oc2cccc(OC)c2-c2ccc3c(c21)C(C)=CC(C)(C)N3 (centres undefined) | 38 | 2100 | 150 | –
20 | C=C(CC1Oc2cccc(OC)c2-c2ccc3c(c21)C(C)=CC(C)(C)N3)C(=O)OC (centres undefined) | > 5000 | > 5000 | > 5000 | –
21 | C=C1CCCCC1C1Oc2cccc(OC)c2-c2ccc3c(c21)C(C)=CC(C)(C)N3 (centres undefined) | 320 | > 5000 | > 5000 | –
22 | COc1cccc2c1-c1ccc3c(c1C(CC1=CCCCC1)O2)C(C)=CC(C)(C)N3 (centres undefined) | – | > 5000 | – | –
23 | C=C(CO)CC1Oc2cccc(OC)c2-c2ccc3c(c21)C(C)=CC(C)(C)N3 (centres undefined) | 141 | > 5000 | 310 | –
24 | C=CCC1Oc2cccc(OC)c2-c2ccc3c(c21)C(C)=CC(C)(C)N3 (stereo in doubt; (-)4a) | – | 1300 | – | –
25 | C=CC(C)C1Oc2cccc(OC)c2-c2ccc3c(c21)C(C)=CC(C)(C)N3 (centres undefined) | 40 | > 5000 | 110 | –
26 | C/C=C\CC1Oc2cccc(OC)c2-c2ccc3c(c21)C(C)=CC(C)(C)N3 (centres undefined) | 23 | 1200 | 39 | –
27 | COc1cccc2c1-c1ccc3c(c1C(CC=C1CCCC1)O2)C(C)=CC(C)(C)N3 (centres undefined) | 217 | > 5000 | > 5000 | –
28 | COc1c(O)ccc2c1-c1ccc3c(c1[C@H]([C@@H]1C=C(C)CCC1)O2)C(C)=CC(C)(C)N3 | – | 11.4 | – | IC50 (Progesterone receptor): 7.1 nM; Efficacy [14]: 260%
29 | COc1c(O)ccc2c1-c1ccc3c(c1[C@H]([C@H]1C=C(C)CCC1)O2)C(C)=CC(C)(C)N3 | – | 52 | – | IC50 (Progesterone receptor): 210 nM; Efficacy [14]: 190%
30 | C[C@]12C=CC(=O)C=C1CC[C@@H]1[C@@H]2[C@@H](O)C[C@@]2(C)[C@H]1CC[C@]2(O)C(=O)CO [PREDNISOLONE] | – | > 5000 | – | EC50 (Cell line [1]): 45 nM; EC50 (Cell line [16]): 32 nM; Efficacy (Cell line [3]): 95%; EC50 (Cell line [4]): 0.4 nM; Efficacy (Cell line [5]): 100%; Efficacy (Cell line [6]): 98%; EC50 (Cell line [7]): 2 nM; EC50 (Cell line [8]): 48 nM; Efficacy (Cell line [9]): 98%; Efficacy (Cell line [10]): 94%; EC50 (Cell line [12]): 3.6 nM; Efficacy (Cell line [13]): 96%
31 | C=CC(C)(C)C1Oc2cccc(OC)c2-c2ccc3c(c21)C(C)=CC(C)(C)N3 (centres undefined) | > 5000 | > 5000 | > 5000 | –
32 | COc1cccc2c1-c1ccc3c(c1C(C/C=C/CO)O2)C(C)=CC(C)(C)N3 (centres undefined) | 150 | > 5000 | > 5000 | –
33 | COc1cccc2c1-c1ccc3c(c1[C@H]([C@@H]1C=C(C)CCC1)O2)C(C)=CC(C)(C)N3 | 5.8 | 430 | > 5000 | EC50 (Cell line [1]): 59 nM; EC50 (Cell line [16]): 54 nM; Efficacy (Cell line [3]): 67%; EC50 (Cell line [4]): 3.4 nM; Efficacy (Cell line [5]): 95%; Efficacy (Cell line [6]): 90%; EC50 (Cell line [7]): 5.4 nM; EC50 (Cell line [8]): 290 nM; Efficacy (Cell line [9]): 97%; Efficacy (Cell line [10]): 71%; EC50 (Cell line [12]): 45 nM; IC50 (Progesterone receptor): 14 nM; Efficacy (Cell line [13]): 43%; Efficacy [14]: 70%
